From ChEMBL document CHEMBL4024799, “Synthesis and Biological Characterization of Aryl Uracil Inhibitors of Hepatitis C Virus NS5B Polymerase: Discovery of ABT-072, a trans-Stilbene Analog with Good Oral Bioavailability” (J Med Chem, 2018)
Values after ≈ are worked out from the molar mass of the structure shown. Active and inactive are the calls of the source. The rule behind the calls is not given here.

Key:
Hepatitis C virus [1] = assay: Antiviral activity against HCV genotype 1b Con1 infected in human HuH7 cells harboring HCV subgenomic bicistronic replicon after 3 days by luciferase reporter gene assay; format: functional, cell-based, Hepacivirus hominis; conditions: genotype 1b Con1, Huh-7, 72 h
Method in brief: (§1)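 Subgenomic genotype 1a (H77) or 1b (Con1) replicons carrying firefly luciferase, transfected into Huh-7 cells. Replication inhibition was read as luciferase level in cell lysate on a luminometer and reported as EC50. Runs were done without human plasma or with 40% human plasma added, to assess inhibitor–protein binding.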

[2] = Aqueous solubility of the compound at pH 7.2; format: physicochemical; conditions: buffer, read-out: solubility
Hepatitis C virus [3] = assay: Antiviral activity against HCV genotype 1a H77 infected in human HuH7 cells harboring HCV subgenomic bicistronic replicon after 3 days by luciferase reporter gene assay; format: functional, cell-based, Hepacivirus hominis; conditions: genotype 1a H77, Huh-7, 72 h; method in brief: as §1
Hepatitis C virus [4] = assay: Antiviral activity against HCV genotype 1a H77 infected in human HuH7 cells harboring HCV subgenomic bicistronic replicon after 3 days in presence of 40% human plasma by luciferase reporter gene assay; format: functional, cell-based, Hepacivirus hominis; conditions: genotype 1a H77, Huh-7, 72 h; method in brief: as §1
[5] = Oral bioavailability in Sprague-Dawley rat at 5 mg/kg; format: ADME, organism-based; conditions: in vivo
Method in brief: (§2)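 Sprague-Dawley rats, n = 3 per experiment; solution in DMSO:PEG400 (1:9, v/v) given IV or oral; 5 mg/kg for both routes, and 30 mg/kg oral; plasma t1/2, Vss, clearance, Cmax, AUC and F% determined.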

[6] = Volume of distribution at steady state in Sprague-Dawley rat at 5 mg/kg, iv; format: ADME, organism-based; conditions: in vivo, read-out: Vdss
Method in brief: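 Sprague-Dawley rats, n = 3 per experiment, each given a 5 mg/kg intravenous dose. The compound was formulated as a solution in DMSO:PEG400 (1:9, v/v). Plasma concentration–time data were used to derive pharmacokinetic parameters, including Vss.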

Rattus norvegicus [7] = assay: AUC in Sprague-Dawley rat at 5 mg/kg, iv; format: ADME, organism-based; conditions: in vivo; method in brief: as §2
[8] = Ratio of drug level in Sprague-Dawley rat liver to plasma at 5 mg/kg, po after 24 hrs; format: ADME, organism-based
Method in brief: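 Male/female not given; Sprague-Dawley rats, n = 3 per experiment, single 5 mg/kg oral dose given as a solution in DMSO:PEG400 (1:9, v/v). Drug concentrations measured in liver tissue and plasma at 12 h and 24 h post-dose; value reported as the liver-to-plasma concentration ratio.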

[9] = Half life in Sprague-Dawley rat at 30 mg/kg, po; format: ADME, organism-based; conditions: in vivo; method in brief: as §2
[10] = Cmax in Sprague-Dawley rat at 30 mg/kg, po; format: ADME, organism-based; design: dose 30 mg/kg, route oral; conditions: in vivo; method in brief: as §2
Rattus norvegicus [11] = assay: AUC in Sprague-Dawley rat at 30 mg/kg, po; format: ADME, organism-based; conditions: in vivo; method in brief: as §2
[12] = Oral bioavailability in Sprague-Dawley rat at 30 mg/kg; format: ADME, organism-based; conditions: in vivo; method in brief: as §2
[13] = Half life in dog at 2.5 mg/kg, iv; format: ADME, organism-based, Canis lupus familiaris; conditions: in vivo
[14] = Drug level in dog liver at 2.5 mg/kg, po after 24 hrs; format: ADME, organism-based, Canis lupus familiaris; conditions: read-out: Drug uptake
Method in brief: (§3)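 Dogs given oral doses; liver tissue and plasma drug levels measured at 12 and 24 h; liver:plasma ratio calculated.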

[15] = Plasma clearance in dog at 2.5 mg/kg, iv; format: ADME, organism-based, Canis lupus familiaris
[16] = Cmax in dog at 2.5 mg/kg, po; format: ADME, organism-based, Canis lupus familiaris; design: dose 2.5 mg/kg, route oral; conditions: in vivo
Canis familiaris [17] = assay: AUC in dog at 2.5 mg/kg, iv; format: ADME, organism-based, Canis lupus familiaris; conditions: in vivo
Canis familiaris [18] = assay: AUC in dog at 2.5 mg/kg, po; format: ADME, organism-based, Canis lupus familiaris; conditions: in vivo
[19] = Oral bioavailability in dog at 2.5 mg/kg; format: ADME, organism-based, Canis lupus familiaris; conditions: in vivo
[20] = Terminal half life in human at 80 mg administered as single dose; format: ADME; conditions: in vivo, read-out: beta t1/2 (converted)
Method in brief: (§4)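 Single oral doses of 80, 160 or 320 mg in healthy subjects; plasma concentration-time profiles reported as mean (+SD); Cmax and terminal phase half-life derived.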

[21] = Ratio of drug level in dog liver to plasma at 2.5 mg/kg, po after 12 hrs; format: ADME, organism-based, Canis lupus familiaris
[22] = Half life in dog at 30 mg/kg, po; format: ADME, organism-based, Canis lupus familiaris; conditions: in vivo
[23] = Cmax in dog at 30 mg/kg, po; format: ADME, organism-based, Canis lupus familiaris; design: dose 30 mg/kg, route oral; conditions: in vivo
Plasma [24] = assay: Drug level in po dosed dog plasma up to 24 hrs; format: ADME, organism-based, Canis lupus familiaris; conditions: in vivo; method in brief: as §3
Plasma [25] = assay: Drug level in po dosed Sprague-Dawley rat plasma up to 24 hrs; format: ADME, organism-based; conditions: in vivo
Method in brief: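 Sprague-Dawley rats given oral doses; liver tissue and plasma levels measured at 12 and 24 h; liver:plasma ratio calculated.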

[26] = Inhibition of HCV genotype 3a NS5B RNA dependent RNA polymerase assessed as reduction in [3H]UTP incorporation in to RNA preincubated for 15 mins followed by [3H]UTP addition measured after 3 hrs by microbeta scintillation counting method; design: species or system Hepatitis C virus subtype 3a
[27] = Inhibition of HCV genotype 2a NS5B RNA dependent RNA polymerase assessed as reduction in [3H]UTP incorporation in to RNA preincubated for 15 mins followed by [3H]UTP addition measured after 3 hrs by microbeta scintillation counting method; design: species or system Hepatitis C virus subtype 2a
Plasma [28] = assay: Drug uptake in human plasma administered as single dose; format: ADME, cell-free
[29] = system: Hepatitis C virus (isolate H77); assay: Inhibition of HCV genotype 1a H77 NS5B RNA dependent RNA polymerase M414T mutant assessed as reduction in [3H]UTP incorporation in to RNA preincubated for 15 mins followed by [3H]UTP addition measured after 3 hrs by microbeta scintillation counting method
Method in brief: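 Standard NS5B polymerase inhibition assay using genotype 1a (H77) or 1b (BK) enzyme. RNA product formation was measured as ³H-UTP incorporated into RNA, read by scintillation counting. IC50 was calculated with a standard IC50 equation.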

[30] = Cmax in human at 80 mg administered as single dose; format: ADME; design: dose 80 mg; conditions: in vivo; method in brief: as §4
[31] = Cmax in human at 160 mg administered as single dose; format: ADME; design: dose 160 mg; conditions: in vivo; method in brief: as §4
[32] = Tmax in human at 160 mg administered as single dose; format: ADME; conditions: in vivo
[33] = AUC (infinity) in human at 160 mg administered as single dose; format: ADME; design: dose 160 mg, time infinity; conditions: in vivo; method in brief: as §4
[34] = Cmax in human at 320 mg administered as single dose; format: ADME; design: dose 320 mg; conditions: in vivo; method in brief: as §4
[35] = Tmax in human at 320 mg administered as single dose; format: ADME; conditions: in vivo
[36] = Terminal half life in human at 320 mg administered as single dose; format: ADME; conditions: in vivo, read-out: beta t1/2 (converted); method in brief: as §4
[37] = AUC (infinity) in human at 320 mg administered as single dose; format: ADME; design: dose 320 mg, time infinity; conditions: in vivo; method in brief: as §4
Hepatitis C virus [38] = assay: Antiviral activity against HCV genotype 1 infected in human assessed as decrease in viral RNA load at 160 mg administered once daily for 2 days; format: functional, Hepacivirus hominis
Method in brief: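 HCV GT1-infected patients (N=4) given 160 mg once daily for 2 days; read-out was least squares mean maximum decrease from baseline in HCV RNA (log10 IU/mL).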

[39] = Tmax in human infected with HCV genotype 1 at 160 mg administered once daily for 2 days; format: ADME; conditions: in vivo
[40] = Half life in human infected with HCV genotype 1 at 160 mg administered once daily for 2 days; format: ADME; conditions: in vivo
Method in brief: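 HCV GT1-infected patients (N=4) given 160 mg once daily for 2 days; plasma Cmax, AUC and t1/2 determined.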

Hepatitis C virus [41] = assay: Antiviral activity against HCV genotype 1 infected in human assessed as sustained virologic response at 400 mg administered once daily in combination with ABT-450/r and ribavirin; format: functional, Hepacivirus hominis
Method in brief: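 GT1-infected adults given 400 mg once daily together with ABT-450/ritonavir and ribavirin; sustained virologic response assessed 24 weeks after treatment.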

COc1c(/C=C/c2ccc(NS(C)(=O)=O)cc2)cc(-n2ccc(=O)[nH]c2=O)cc1C(C)(C)C [ABT-072]
EC50 (Hepatitis C virus [1]): 0.3 nM | solubility [2]: 20.7 µM (≈ 9.72 µg/mL) | EC50 (Hepatitis C virus [3]): 1.1 nM | EC50 (Hepatitis C virus [4]): 19 nM | bioavailability [5]: 44% | Vd [6]: 3.7 L/kg | AUC (Rattus norvegicus [7]): 5730 ng·h/mL | Kp at 24 h [8]: 46 | half-life [9]: 3.5 h | Cmax [10]: 2000 ng/mL | AUC (Rattus norvegicus [11]): 21600 ng·h/mL | bioavailability [12]: 63% | half-life [13]: 5.5 h | concentration at 24 h [14]: > 1000 ng/g | clearance [15]: 2.5 mL/min/kg | Cmax [16]: 880 ng/mL | AUC (Canis familiaris [17]): 16800 ng·h/mL | AUC (Canis familiaris [18]): 14400 ng·h/mL | bioavailability [19]: 86% | half-life [20]: 8.17 h | Kp at 12 h [21]: 11 | half-life [22]: 9.6 h | Cmax [23]: 7560 ng/mL | Drug uptake (Plasma [24]): Dose-dependent effect | Drug uptake (Plasma [25]): Dose-dependent effect | IC50 [26]: 3000 nM | IC50 [27]: 23000 nM | Drug uptake (Plasma [28]): Dose-dependent effect | inhibition [29]: inactive | Cmax [30]: 180 ng/mL | Cmax [31]: 303 ng/mL | Tmax [32]: 6.8 h | AUC(0-inf) [33]: 4640 ng·h/mL | Cmax [34]: 486 ng/mL | Tmax [35]: 8.8 h | half-life [36]: 7.01 h | AUC(0-inf) [37]: 7200 ng·h/mL | Activity (Hepatitis C virus [38]): 1.18 log10IU/ml | Tmax [39]: 3.6 h | half-life [40]: 8.56 h | Activity (Hepatitis C virus [41]): 91%
